36 compounds from ChEMBL document CHEMBL1255514, “Discovery of 8-azabicyclo[3.2.1]octan-3-yloxy-benzamides as selective antagonists of the kappa opioid receptor. Part 1” (Bioorg Med Chem Lett, 2010) can be followed below.

For series [1], the target named is T1, Kappa-type opioid receptor (Homo sapiens, UniProt P41145). The series can be described thus: Antagonist activity at human kappa opioid receptor assessed as inhibition of dynorphin A-induced [35S]GTPgammaS binding. Type of series: functional. On the technique in general: Binding of GTPγS marks nucleotide exchange on a G protein.
T1 sequence (P41145 whole entry): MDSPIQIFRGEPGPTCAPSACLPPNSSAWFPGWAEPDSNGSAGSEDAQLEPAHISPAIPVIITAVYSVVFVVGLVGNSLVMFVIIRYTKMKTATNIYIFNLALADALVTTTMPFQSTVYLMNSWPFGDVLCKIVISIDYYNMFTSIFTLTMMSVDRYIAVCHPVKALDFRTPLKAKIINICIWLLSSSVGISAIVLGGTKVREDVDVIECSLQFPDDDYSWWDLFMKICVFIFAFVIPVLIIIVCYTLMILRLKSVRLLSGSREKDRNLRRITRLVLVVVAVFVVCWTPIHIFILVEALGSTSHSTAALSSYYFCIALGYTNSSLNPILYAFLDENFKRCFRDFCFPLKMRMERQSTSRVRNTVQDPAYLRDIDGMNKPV
In a further series the target is Mu-type opioid receptor (Homo sapiens, UniProt P35372). The series is described as follows: Antagonist activity at human mu opioid receptor assessed as inhibition of DAMGO-stimulated [35S]GTPgammaS binding. Type of series: functional.
Chain of Mu-type opioid receptor (P35372 whole entry): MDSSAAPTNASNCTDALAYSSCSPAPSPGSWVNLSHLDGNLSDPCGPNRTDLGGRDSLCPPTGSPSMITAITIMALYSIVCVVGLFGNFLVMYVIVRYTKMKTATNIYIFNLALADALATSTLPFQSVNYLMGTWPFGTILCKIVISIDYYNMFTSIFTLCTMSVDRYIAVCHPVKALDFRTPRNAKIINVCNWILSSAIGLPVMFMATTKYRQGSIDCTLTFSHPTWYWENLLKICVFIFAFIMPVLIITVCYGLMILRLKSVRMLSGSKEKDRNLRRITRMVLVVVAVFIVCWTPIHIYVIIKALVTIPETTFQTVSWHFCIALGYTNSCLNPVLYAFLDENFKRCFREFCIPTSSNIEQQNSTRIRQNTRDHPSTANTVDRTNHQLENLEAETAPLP
Series [2] deals with Delta-type opioid receptor (Homo sapiens, UniProt P41143). The series can be described thus: Antagonist activity at human delta opioid receptor assessed as inhibition of SNC80-stimulated [35S]GTPgammaS binding. Type of series: functional.
Chain of Delta-type opioid receptor (P41143 whole entry): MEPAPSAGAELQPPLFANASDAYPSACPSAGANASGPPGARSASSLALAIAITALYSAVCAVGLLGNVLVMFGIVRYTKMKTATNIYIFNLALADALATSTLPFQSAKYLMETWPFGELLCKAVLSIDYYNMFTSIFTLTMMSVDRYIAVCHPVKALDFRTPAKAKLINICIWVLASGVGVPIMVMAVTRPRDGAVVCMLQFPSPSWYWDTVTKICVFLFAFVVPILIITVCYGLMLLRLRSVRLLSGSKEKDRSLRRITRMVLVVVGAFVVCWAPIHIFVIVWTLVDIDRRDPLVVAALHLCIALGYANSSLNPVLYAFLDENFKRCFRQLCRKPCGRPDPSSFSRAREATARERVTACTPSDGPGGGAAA
Series [3] has as its target T1, Kappa-type opioid receptor. The series is described as follows: Binding affinity to kappa opioid receptor.
The nature of series [4]: Apparent permeability from apical to basolateral side of MDCK cells expressing MDR1. Conditions: dog. The format is ADME, cell-based, Canis lupus familiaris. In short, it runs like this: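 MDCK cells stably expressing human MDR1 P-glycoprotein grown as monolayer; apical-to-basolateral transport rate reported in nm/s.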
Series [5] in a line: Intrinsic clearance in human liver microsomes. Type of series: ADME, Microsome. In short, it runs like this:
(§1)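 Standard liver microsomal stability protocol using human or rat liver microsomes; intrinsic clearance expressed per mg microsomal protein per minute.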

Series [6] in a line: Intrinsic clearance in rat liver microsomes. The format is ADME, Microsome. In outline:
as §1
A general note: Microsomes from liver hold many membrane-bound enzymes, among them those of drug oxidation.

The next series deals with Plasma. The series is described as follows: Fraction unbound in rat plasma. The format is ADME, cell-free.
Series [7] addresses Voltage-gated inwardly rectifying potassium channel KCNH2 (Homo sapiens, UniProt Q12809).
The nature of series [8]: Clearance in Sprague-Dawley rat at 2 umol/kg, iv. The format is ADME, organism-based. Conditions: in vivo.
Series [9] can be described thus: Half life in Sprague-Dawley rat at 2 umol/kg, iv. Type of series: ADME, organism-based. Conditions: in vivo.
Series [10] can be described thus: Volume of distribution at steady state in Sprague-Dawley rat at 2 umol/kg, iv. Conditions: in vivo, read-out: Vdss. Type of series: ADME, organism-based.
Series [11] is described as follows: Oral bioavailability in Sprague-Dawley rat at 6 umol/kg, po. The format is ADME, organism-based. Conditions: in vivo.
The nature of series [12]: Ratio of drug level in brain to plasma in Sprague-Dawley rat at 5 umol/kg, iv. The format is ADME, organism-based. The note with it: brain and plasma, read-out: BPR. In short, it runs like this: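 Total brain and plasma concentrations measured 2 h after a 5 µmol/kg intravenous infusion in rats; brain/plasma ratio calculated.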
The next series has as its system Rattus norvegicus. The series can be described thus: Antidiuretic activity against U50488-induced diuresis in sc dosed Sprague-Dawley rat. Type of series: functional. Conditions: Urine, read-out: ID50 (the source's name).

Chain of Voltage-gated inwardly rectifying potassium channel KCNH2 (Q12809 whole entry): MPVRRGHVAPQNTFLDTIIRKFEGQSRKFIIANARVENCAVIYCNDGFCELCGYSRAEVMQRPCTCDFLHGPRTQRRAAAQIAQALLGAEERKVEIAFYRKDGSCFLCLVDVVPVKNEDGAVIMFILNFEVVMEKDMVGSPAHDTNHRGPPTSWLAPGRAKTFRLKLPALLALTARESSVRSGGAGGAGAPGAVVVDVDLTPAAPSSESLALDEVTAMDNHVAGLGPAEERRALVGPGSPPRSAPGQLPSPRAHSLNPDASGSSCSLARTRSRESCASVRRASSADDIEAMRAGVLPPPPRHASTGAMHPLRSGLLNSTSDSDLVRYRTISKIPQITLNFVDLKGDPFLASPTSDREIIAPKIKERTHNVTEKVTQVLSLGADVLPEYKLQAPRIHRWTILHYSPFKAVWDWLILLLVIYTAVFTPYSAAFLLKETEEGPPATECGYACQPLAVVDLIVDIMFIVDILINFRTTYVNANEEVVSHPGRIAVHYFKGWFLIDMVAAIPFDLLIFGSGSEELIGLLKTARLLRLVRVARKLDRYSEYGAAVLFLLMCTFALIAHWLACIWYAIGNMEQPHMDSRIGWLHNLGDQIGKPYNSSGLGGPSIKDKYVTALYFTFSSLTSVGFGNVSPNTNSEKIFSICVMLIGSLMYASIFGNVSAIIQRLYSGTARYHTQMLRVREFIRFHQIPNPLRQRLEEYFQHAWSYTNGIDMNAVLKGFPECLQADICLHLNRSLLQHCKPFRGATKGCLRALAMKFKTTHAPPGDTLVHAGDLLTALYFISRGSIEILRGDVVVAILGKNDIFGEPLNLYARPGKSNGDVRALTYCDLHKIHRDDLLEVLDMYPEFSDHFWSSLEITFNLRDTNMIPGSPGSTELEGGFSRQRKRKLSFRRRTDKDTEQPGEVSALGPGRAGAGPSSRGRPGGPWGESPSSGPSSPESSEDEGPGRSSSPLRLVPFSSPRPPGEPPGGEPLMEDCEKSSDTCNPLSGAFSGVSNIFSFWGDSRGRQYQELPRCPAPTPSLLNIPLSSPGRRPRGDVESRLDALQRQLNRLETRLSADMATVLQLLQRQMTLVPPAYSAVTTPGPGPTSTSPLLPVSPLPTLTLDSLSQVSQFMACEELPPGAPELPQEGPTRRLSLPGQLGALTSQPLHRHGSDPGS

As a reminder, the IC50 is the concentration needed to halve the response being measured. By Ki is commonly meant the equilibrium dissociation constant of an inhibitor or competing ligand from its target. Lower therefore signals higher affinity. On to `CC(C)[C@@H](CN1CC[C@@](C)(c2cccc(O)c2)[C@@H](C)C1)NC(=O)[C@H]1Cc2ccccc2CN1`, for which the IC50 was 0.5 nM in series [1], 41 nM on Mu-type opioid receptor and 1280 nM in series [2]. The compound also registered a Ki in series [3] of 0.3 nM.
With `Cc1ccc(CN2[C@@H]3CC[C@H]2C[C@H](Oc2cccc(C(N)=O)c2)C3)o1`, the IC50 came out at 386 nM in series [1], 10900 nM on Mu-type opioid receptor and 22000 nM in series [2].
Take `NC(=O)c1cccc(OC2CCN(CC3CC3)CC2)c1`: the IC50 in [1] came out at 28200 nM. The same compound had a Ki in series [3] of 146 nM.
Regarding `C[C@H](c1ccccc1)N1[C@@H]2CC[C@H]1C[C@H](Oc1cccc(C(N)=O)c1)C2`, the IC50 in series [1] was 683 nM; at Mu-type opioid receptor, above 24400 nM.
Regarding `C[C@@H](c1ccccc1)N1[C@@H]2CC[C@H]1C[C@H](Oc1cccc(C(N)=O)c1)C2`, the IC50 in series [1] is 20500 nM; on Mu-type opioid receptor, above 30000 nM.
The Papp A→B is the apparent permeability from the apical to the basolateral side of a cell layer. On to `O=C(Nc1cccc(NC(=O)c2cccc(N3CCOCC3)c2)c1)c1cccc(OC2CCN(CC3CC3)CC2)c1`, for which the IC50 in [1] is 77 nM; at Mu-type opioid receptor it was above 30000 nM; in series [2], above 30000 nM. Besides, the Papp A→B in series [4] was below 1 ×10⁻⁶ cm/s. In series [3], the Ki stood at 0.5 nM.
On to `Cc1ccc([C@@H](C)N2[C@@H]3CC[C@H]2C[C@H](Oc2cccc(C(N)=O)c2)C3)s1`, for which the IC50 in [1] was determined as 111 nM.
Regarding `COc1cccc([C@@H](C)N2[C@@H]3CC[C@H]2C[C@H](Oc2cccc(C(N)=O)c2)C3)c1`, the values for the IC50 (in series [1]; on Mu-type opioid receptor) were 46 nM and 1050 nM, respectively.
As for `NC(=O)c1cccc(OC2CCN(Cc3ccccc3)CC2)c1`, the IC50 was 585 nM in series [1], above 30000 nM at Mu-type opioid receptor and above 30000 nM in series [2]. In [3], this compound had a Ki of 75 nM.
One may read the microsomal CLint as the capacity of the preparation to metabolise the compound, expressed as a volume cleared per time. High values mean faster metabolism, low ones greater metabolic stability. Turning to `Cc1ccc([C@@H](C)N2[C@@H]3CC[C@H]2C[C@H](Oc2cccc(C(N)=O)c2)C3)cn1`, the microsomal CLint in [5] is below 4 µL/min/mg; in [6], 14 µL/min/mg. In addition, in [4], the Papp A→B stood at 9.1 ×10⁻⁶ cm/s. Besides, the PPB in the series with Plasma turned out to be 81%.
`C[C@H](c1ccnc(Cl)c1)N1[C@@H]2CC[C@H]1C[C@H](Oc1cccc(C(N)=O)c1)C2`: the IC50 in [1] was determined as 307 nM; on Mu-type opioid receptor, 22900 nM.
Take `NC(=O)c1cccc(O[C@@H]2C[C@H]3CC[C@@H](C2)N3Cc2cccs2)c1`: the IC50 is 215 nM in series [1], 9360 nM on Mu-type opioid receptor, above 30000 nM in series [2] and 430 nM in series [7].
As a reminder, the clearance is a measure of how efficiently the substance is removed, as volume per time. The term half-life denotes how long it takes for the measured level to halve. Read a high half-life as slow loss. The term bioavailability denotes the share of a dose that reaches the circulation, judged against a reference dose that is usually intravenous. A lower bioavailability goes with little systemic uptake. On to `Cc1ccc(CN2[C@@H]3CC[C@H]2C[C@H](Oc2cccc(C(N)=O)c2)C3)s1`, for which the microsomal CLint was determined as 31 µL/min/mg in series [5] and 379 µL/min/mg in series [6]. The Papp A→B in series [4] turned out to be 13 ×10⁻⁶ cm/s. The compound further returned a PPB in the series with Plasma of 50%. In series [8], this compound returned a clearance of 113 mL/min/kg. Also, in [9], the half-life was 1 h. Besides, the Vd in [10] came out at 5.1 L/kg. Further, the bioavailability in [11] came out at 1.7%. Moreover, the Kp in series [12] is 4. For the same compound, the ED50 with Rattus norvegicus was 0.006 µmol/kg.
With `NC(=O)c1cccc(O[C@@H]2C[C@H]3CC[C@@H](C2)N3CCc2ccccc2)c1`, the IC50 in series [1] was 754 nM; at Mu-type opioid receptor, 424 nM; in series [2] it was 2150 nM.
`NC(=O)c1cccc(O[C@@H]2C[C@H]3CC[C@@H](C2)N3CCCc2ccccc2)c1`: the IC50 in series [1] is 342 nM; at Mu-type opioid receptor it was 659 nM; in series [2] it was 4000 nM.
`Cc1ccc(CN2[C@@H]3CC[C@H]2C[C@H](Oc2cccc(C(N)=O)c2)C3)cc1`: the IC50 was 49 nM in [1], 482 nM on Mu-type opioid receptor and 10900 nM in series [2].
Turning to `Cc1ccccc1CN1[C@@H]2CC[C@H]1C[C@H](Oc1cccc(C(N)=O)c1)C2`, the results for the IC50 (on Mu-type opioid receptor; in series [2]) were 17600 nM and above 30000 nM, respectively.
As to `NC(=O)c1cccc(O[C@@H]2C[C@H]3CC[C@@H](C2)N3Cc2ccncc2)c1`, in series [2], the IC50 was above 24700 nM.
As to `NC(=O)c1cccc(O[C@@H]2C[C@H]3CC[C@@H](C2)N3Cc2cccnc2)c1`, the IC50 in series [1] is 431 nM; at Mu-type opioid receptor, 2890 nM; in [2], above 21900 nM.
For `NC(=O)c1cccc(O[C@@H]2C[C@H]3CC[C@@H](C2)N3Cc2ccccn2)c1`, the IC50 in series [1] is 3160 nM; at Mu-type opioid receptor, 19000 nM; in [2], above 30000 nM; in [7] it was 1900 nM.
As to `CN1[C@@H]2CC[C@H]1C[C@H](Oc1cccc(C(N)=O)c1)C2`, the IC50 in [1] was determined as 12600 nM.
As for `NC(=O)c1cccc(O[C@@H]2C[C@H]3CC[C@@H](C2)N3CC2CC2)c1`, the IC50 in [1] was 6690 nM; at Mu-type opioid receptor it was above 30000 nM; in [2], above 30000 nM.
For `NC(=O)c1cccc(O[C@@H]2C[C@H]3CC[C@@H](C2)N3CC2CCCCC2)c1`, the results for the intrinsic clearance (microsomal CLint) in [5] and in series [6] were below 4 µL/min/mg and 196 µL/min/mg, respectively. In addition, the Papp A→B in series [4] was determined as 8.3 ×10⁻⁶ cm/s. Besides, in series [8], the clearance was determined as 184 mL/min/kg. The same compound had a half-life in series [9] of 1 h. Also, the Vd in [10] was 9.5 L/kg. For the same compound, the bioavailability in series [11] was determined as 1.8%. Also, the Kp in [12] was 5.
In the case of `NC(=O)c1cccc(O[C@@H]2C[C@H]3CC[C@@H](C2)N3Cc2ccc3c(c2)OCO3)c1`, the IC50 in series [1] was determined as 11 nM; on Mu-type opioid receptor, 307 nM; in series [2] it was 4840 nM.
As for `CS(=O)(=O)Cc1ccc(CN2[C@@H]3CC[C@H]2C[C@H](Oc2cccc(C(N)=O)c2)C3)cc1`, the values for the IC50 (in series [1]; on Mu-type opioid receptor; in series [2]) were 39 nM, 576 nM and 5390 nM, respectively.
For `Cn1cc(CN2[C@@H]3CC[C@H]2C[C@H](Oc2cccc(C(N)=O)c2)C3)cn1`, in that order: 524 nM, 9430 nM and above 27300 nM.
For the compound `NC(=O)c1cccc(O[C@@H]2C[C@H]3CC[C@@H](C2)N3CC(=O)N2CCCC2)c1`, the IC50 in series [1] was 3410 nM; at Mu-type opioid receptor, 21100 nM; in series [2], above 30000 nM; in series [7], above 33000 nM.
As for `NC(=O)c1cccc(O[C@@H]2C[C@H]3CC[C@@H](C2)N3CC(=O)Nc2ccccc2)c1`, the IC50 in [1] came to 345 nM; on Mu-type opioid receptor it was 253 nM; in series [2], 2670 nM; in series [7] it was 720 nM.
`CC(c1ccccc1)N1[C@@H]2CC[C@H]1C[C@H](Oc1cccc(C(N)=O)c1)C2` (stereo partly specified): the IC50 was found to be 1000 nM in series [1] and 19800 nM on Mu-type opioid receptor.
Consider `Cc1ccc(C(C)N2[C@@H]3CC[C@H]2C[C@H](Oc2cccc(C(N)=O)c2)C3)s1` (stereo partly specified), for which the IC50 in series [1] is 355 nM.
For `Cc1ccccc1C(C)N1[C@@H]2CC[C@H]1C[C@H](Oc1cccc(C(N)=O)c1)C2` (stereo partly specified), the values for the IC50 (in series [1]; on Mu-type opioid receptor) were 846 nM and 16800 nM, respectively.
As for `NC(=O)c1cccc(O[C@@H]2C[C@H]3CC[C@@H](C2)N3C2CCCc3ccccc32)c1` (stereo partly specified), the results for the IC50 (in series [1]; on Mu-type opioid receptor) were 2190 nM and 22700 nM, respectively.
Take `NC(=O)c1cccc(O[C@@H]2C[C@H]3CC[C@@H](C2)N3C2CCCCC2)c1`: the IC50 in series [1] was 1130 nM; on Mu-type opioid receptor, 9410 nM.
As to `CC(C)(c1ccccc1)N1[C@@H]2CC[C@H]1C[C@H](Oc1cccc(C(N)=O)c1)C2`, in series [1], the IC50 came out at 13300 nM.
As for `NC(=O)c1cccc(O[C@@H]2C[C@H]3CC[C@@H](C2)N3C2(c3ccccc3)CC2)c1`, the IC50 is 24200 nM in series [1] and above 30000 nM on Mu-type opioid receptor.
For `CC(c1ccncc1)N1[C@@H]2CC[C@H]1C[C@H](Oc1cccc(C(N)=O)c1)C2` (stereo partly specified), the IC50 at Mu-type opioid receptor was above 30000 nM.
